From ChEMBL document CHEMBL4513216, “Probing the Open Global Health Chemical Diversity Library for Multistage-Active Starting Points for Next-Generation Antimalarials” (ACS Infect Dis, 2020)

assay: Toxicity liver stage against HepG2, at 10uM; assay type: cell-based; design: test concentration 10 uM, cell line HepG2-A16-CD81EGFP; settings: human, HepG2-A16-CD81EGFP cells; read-out: INHIBITION
How it was run: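 Uninfected HepG2-A16-CD81EGFP cells, 3 × 10^3 per well, 1536-well, plated on prespotted compound at 10 μM final, parasite-free screening media added to match infected plates; puromycin 10 μM positive, DMSO 0.5% negative; run in parallel with 48 h PbLuc assay at 37 °C, 5% CO2; viability by CellTiter-Glo luminescence, normalized to controls.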

SMILES	cytotoxicity at 10 µM
Cn1ccnc1CN1CCN(CC(=O)NCC(F)(F)F)CC1	-10%
O=C(C[C@@H]1COC[C@H]2CN(Cc3ccccc3)C[C@@H]12)N1CCCC1	2.03%
O=c1ccc2c(n1CCN1CCCC1)CCN(Cc1ccoc1)CC2	-8.97%
COc1ccccc1[C@@H]1CN(Cc2cnc(N(C)C)nc2)C[C@H]1C(=O)O	-3.89%
CNc1ccnc(NCCSc2nccn2C)n1	-42.6%
Cc1nn(C)c(Cl)c1C1CCCN1CC(=O)N1CCOCC1 (configuration not stated)	3.41%
CN(Cc1ccncn1)C(=O)CCC(=O)NC1CCCC1	-1.01%
Clc1cccc(CNC2CCN(CCc3ccncc3)CC2)c1	-5.62%
O=C(Nc1cc(C2CCOCC2)[nH]n1)c1cc[nH]n1	-3.43%
CCCN1CCCC2(CCN(Cc3noc(C4CCCC4)n3)C2)C1=O (configuration not stated)	0.603%
Cn1c(C(F)(F)F)nn(CCNC(=O)Nc2ccccc2F)c1=O	-2.59%
CCCN1CCN(Cc2nc3ccccc3[nH]2)[C@H]2CS(=O)(=O)C[C@H]21	-137%
Cn1cc(CN2CCC(c3[nH]ncc3S(C)(=O)=O)C2)cn1 (configuration not stated)	-4.55%
CCS(=O)(=O)N1CCC2(CC1)CC(OCC1CC1)CO2 (configuration not stated)	7.92%
CC(CCN1CCCC1=O)NCc1cnc(C2CCC2)s1 (configuration not stated)	-0.743%
Cc1nc(C2CCCN(C(=O)c3cccc(S(C)(=O)=O)c3)C2)no1 (configuration not stated)	-2.33%
Cc1cc(CN(C)Cc2ncc(-c3ccccc3)o2)no1	-13.8%
N#Cc1ccc(N2CCCC2Cn2cncn2)nc1 (configuration not stated)	6.05%
COCc1nc(C(=O)NS(=O)(=O)c2cc(C)ccc2C)cs1	-4.04%
CS(=O)(=O)NC[C@]12COC[C@H]1CN(C(=O)C1CC=CC1)C2	-105%
COC(=O)c1ccoc1CN(C)CC(=O)NC1CCS(=O)(=O)C1 (configuration not stated)	-14.2%
COCCCNC(=O)c1c(-n2cnnn2)sc2c1CCC2	11.4%
CC(=O)c1cc(CN2C[C@@H](CN3CCC(O)CC3)[C@@H](CO)C2)n(C)c1	7.58%

SMILES	cytotoxicity at 10 µM
Cc1nn(C)c(C)c1C1CCCN1C(=O)c1ccc2nnc(C)n2c1 (configuration not stated)	-12.2%
O=C(C1CC=CC1)N1CCC2(CC1)CN(Cc1ccccn1)CCO2	-10.1%
CC(C)C(O)CNC(=O)Nc1cccc(-c2nccs2)c1 (configuration not stated)	-5.5%
O=C(c1ccco1)N1C[C@H]2CCCN(CC3CC3)[C@H]2C1	2.36%
COc1nccnc1-c1cc(NC2CCCC2)nc2[nH]ccc12	1.97%
CCn1ncnc1CN1CCc2[nH]cnc2C1c1ccccn1 (configuration not stated)	-9.38%
O=S(=O)(C1CC1)N1CC[C@]2(C[C@@H](Oc3ncccc3F)CO2)C1	-74.1%
CC(C)(C)c1n[nH]c(C2CN(C(=O)Cn3ccccc3=O)CCO2)n1 (configuration not stated)	-1.22%
CCC(C)NC(=O)CCc1ccnc2ccccc12 (configuration not stated)	5.44%
COc1ccc(Cc2ncc3c(n2)CN(C(=O)C(C)(C)OC)C3)cc1	-1.24%
CSc1ccc(-n2ccnc2-c2cc3n(n2)CCNC3)cc1	-9.94%
Cc1ncc2c(c1CNC(=O)C1(C)CC1)CCNC2	-50.3%
CCOc1cc(C(=O)N2CCCC(c3noc(CC)n3)C2)ccn1 (configuration not stated)	-3.65%
Cc1cc(N2CCC(NCCOc3ccccc3)CC2)nc(C)n1	-6.11%
COCC1COCCC12CCN(Cc1nccs1)CC2 (configuration not stated)	2.31%
CN(C)[C@H]1CCCCN(C(=O)c2cccc(-c3cccc(F)c3)c2)C1	-6.3%
CN1CC(Oc2ccccc2)=NC(SCC(=O)Nc2ccccc2Cl)=N1	-9.19%
O=C(c1cc(-n2cccc2)ccc1Cl)N1CCC2(CC1)OCCO2	-7.58%
O=C1CC(c2ccccc2)c2cnn(C3CCCC3)c2N1 (configuration not stated)	1.5%
Cc1cn2c(n1)CCC(NS(=O)(=O)c1sc(C)nc1C)C2 (configuration not stated)	-20.8%
CN1CCC(N2CCC(c3ccccc3C(=O)O)C2)CC1 (configuration not stated)	-1.05%
CN(Cc1cccnc1)C[C@@H]1OC[C@H]2CN(Cc3ccco3)CC[C@H]21	-147%
Cc1nn(C)c(N(C)C)c1CNCc1ccccc1CO	-8.84%

SMILES	cytotoxicity at 10 µM
N#Cc1ccccc1N1CCCN(C(=O)CCc2ccco2)CC1	-8.48%
CSc1nccn1-c1cccc(C(=O)NCCCN2CCOCC2)c1	-4.74%
CCc1ccc(C(O)CN2CCN(c3cccc(OC)c3)CC2)cc1 (configuration not stated)	11.2%
CC1CN(C(=O)c2cscn2)c2ccccc2S1 (configuration not stated)	6.43%
O=C(NC1CC1)C1CCCN(c2cc(-n3cncn3)ncn2)C1 (configuration not stated)	10.1%
Cc1ccc2c(c1)OC(C)CN2C(=O)CCc1cscn1 (configuration not stated)	-48.5%
CCS(=O)(=O)N(C)CCCNCc1c(C)nn(C)c1N(C)C	-8.72%
CSCCC(=O)N1CCC(Oc2cc(C)ccc2F)(C(=O)O)CC1	-6.02%
CC(=O)N1CCOC2(CCN(C(=O)C3CC3)CC2)C1	-106%
O=C(c1ccc(F)c(F)c1)N1CCCC(Nc2ccc(F)cc2)C1 (configuration not stated)	-12.1%
Cc1ccc(CNC(=O)N2CCN(Cc3ccsc3)CC2)n1C	9.58%
Cc1cccc(CNC(=O)C2CCC(=O)N(Cc3ccccc3F)C2)n1 (configuration not stated)	-3.75%
CCc1ncc2c(n1)CN(c1nnc(C)c(C)c1C#N)CC2	-134%
CCN(CC1CCCO1)C(=O)Nc1cccc(N2CCOCC2)c1 (configuration not stated)	8.44%
O=C(Nc1cccc(OC(F)F)c1)C1CN(S(=O)(=O)C2CC2)C1	0.696%
CC(C)n1[nH]c(=O)c2c1NC(=O)CC2c1cccc2cccnc12 (configuration not stated)	2.83%
CN(C)C(=O)c1cccc(C2CNCCN2C)c1 (configuration not stated)	-3.15%
CN1CCN(S(=O)(=O)c2ccccc2)Cc2cccnc21	-104%
Cc1ccccc1-n1cc(C2=CCN(CCn3cc[nH]c3=O)CC2)cn1	16.5%
CC(C)n1nc(Cn2cccn2)c2c1CN(CC1CCOC1)C2 (configuration not stated)	7.13%
Cc1cc(=O)n(CCNS(=O)(=O)c2cccc(C(F)(F)F)c2)cn1	-6.98%
COc1cccc(CN2CCCC3(CCN(C(=O)N4CCCC4)C3)C2)c1 (configuration not stated)	-4.34%
CC(=O)NCCC(=O)Nc1cccc(N2CCN(CC3CC3)CC2)c1	-5.62%

SMILES	cytotoxicity at 10 µM
OCC1CCCCN1Cc1nc(Cc2ccccc2)no1 (configuration not stated)	5.13%
Cc1nn(C)cc1Cn1c(=O)cnc2ccccc21	7.8%
CC(=O)N1CCNCC1c1cccc(C(=O)N(C)C)c1 (configuration not stated)	4.45%
CNC(=O)c1cccnc1NCCOc1ccccc1	-4%
CNCc1ccc(Oc2cncc(C)n2)cc1	7.1%
COCc1cc(N(C)Cc2ncnn2C)nc(C(C)(C)C)n1	6.39%
Cc1ccnc(NC(=O)C2CCCO2)c1 (configuration not stated)	-11.3%
Cc1cc(C)c(CNC(=O)NCC(O)c2ccccc2)c(=O)[nH]1 (configuration not stated)	-10%
COCCC(=O)N1CCC2(CCCN2Cc2ccccc2)C1 (configuration not stated)	10.4%
CC(O)CN1CCC(CNCc2cccc(OC(F)(F)F)c2)CC1 (configuration not stated)	-7.95%
COC(=O)c1cccn1C1CCN(Cc2nc3ccccc3o2)CC1	1.81%
COc1ccc(C2CC(=O)Nc3nc(N4CCOCC4)sc32)cc1 (configuration not stated)	10.8%
COc1nc2c(cc1C(=O)N1CCCOC(Cn3cccn3)C1)CCC2 (configuration not stated)	-52.1%
Cn1cccc1C(=O)N1CCCCC12CC(=O)N(c1cccnc1)C2 (configuration not stated)	-1.91%
CN(C1CCCCC1)S(=O)(=O)NC1CCCN(c2ncccn2)C1 (configuration not stated)	3.7%
Cc1ccc(NC2CCN(C(=O)c3cc(C)no3)CC2)nn1	-11.6%
CCn1nnc2c1C(COC)CN(C(=O)Cc1cccs1)C2 (configuration not stated)	-15.5%
O=S(=O)(C1CC1)N1C[C@H]2CCC[C@@]2(COCc2ccccn2)C1	10.6%
COc1cccc(C2c3c(n[nH]c3C)N=C3COC(=O)C32)c1O (configuration not stated)	65.8%
COc1ncccc1C(=O)N1CC[C@H]2C[C@H](c3ccncn3)O[C@@H]2C1	9.4%
O=C(c1cc(C2CCCCN2C(=O)C2CCC2)n[nH]1)N1CCOCC1 (configuration not stated)	-14%
COCCC(=O)N1CCCCC1c1ccc(F)cc1 (configuration not stated)	-41.3%
Cc1cnn(CC2CCCN2C(=O)c2ccc(C(N)=O)cn2)c1 (configuration not stated)	-4.64%

SMILES	cytotoxicity at 10 µM
O=C1COc2ccc(C(=O)NS(=O)(=O)c3cc(F)ccc3F)cc2N1	-4.92%
NC(=O)CC1CCN(c2ncnc3cccc(F)c23)CC1	3.39%
Cc1cnn(CCNCc2ccc(OCc3cccnc3)cc2)c1	-12.1%
Cc1nn2c(-c3cnn(C)c3)nnc2s1	-15.4%
O=C(NS(=O)(=O)c1ccc2c(c1)CCC2)C1COCCO1 (configuration not stated)	10.4%
CCOc1ncccc1CNC(=O)N1CCCC1c1ccsc1 (configuration not stated)	-7.69%
Cc1cc2nc(C(C)C)cc(NC(C)c3nncn3C3CCCC3)n2n1 (configuration not stated)	8.91%
CN(C)c1ncc(-c2cc(C(=O)N3CCCC3)n(CC3CC3)c2)cn1	-0.376%
Cc1nc(CN)cc(N2CCC(O)(c3ccc(Cl)cc3)CC2)n1	-8.13%
COC(=O)C(C)N(Cc1cc(C)on1)C1CC1 (configuration not stated)	0.91%
CC1CN(C)CCN1C(=O)c1cnn(-c2cccc(Cl)c2)c1 (configuration not stated)	-8.68%
CSc1nccc(N2CCN(C)C3(CCNC(=O)CC3)C2)n1 (configuration not stated)	18.7%
CCC1CN(c2nnc(C)c(C)c2C#N)CCO1 (configuration not stated)	-0.678%
Fc1ccc(CC2CCN(Cc3nccs3)CC2)cc1	-2.87%
CN(CC(F)(F)F)C(=O)CNC(=O)Cc1ccc(O)cc1Cl	-1.11%
O=C(c1cscn1)N1CCC2(COc3ncccc3S(=O)(=O)N2)C1 (configuration not stated)	7.22%
CC(C)Nc1nc2c(cc1C(=O)NCC1CC1)CCNCC2	-5.42%
Cn1nc(C2CCCN(Cc3cc(F)ccc3F)C2)c2nccnc21 (configuration not stated)	-12.9%
CC(C)c1nc(C2CCCN2CCCc2nc3ccccc3o2)no1 (configuration not stated)	-8.43%
Cc1noc([C@@H]2CC[C@@H]3[C@@H](CCN3S(=O)(=O)c3cccnc3)O2)n1	-13.1%
